Measurements: ChEMBL document CHEMBL1122219, “Synthesis and antiviral activity of water-soluble esters of acyclovir [9-[(2-hydroxyethoxy)methyl]guanine]” (1983)
≈ marks a conversion by molar mass, not a printed value.

Key:
Type in all cases: functional
Oryctolagus cuniculus [1] = organism: Oryctolagus cuniculus; test: Minimum inhibitory concentration required to reduce virus induced cytopathogenicity in primary rabbit kidney cell cultures by 50% against HSV-1 (McIntyre)
Outline: (§1)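 Primary rabbit kidney cell cultures infected with HSV-1 strains KOS, McIntyre or F, or HSV-2 strains Lyons, G or 196. Antiviral assays ran 3–4 days, with inhibition of virus-induced cytopathogenicity as the read-out. Cytotoxicity was checked as microscopically visible change in normal cell morphology, up to 400 µg/mL.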

Oryctolagus cuniculus [2] = organism: Oryctolagus cuniculus; test: Minimum inhibitory concentration required to reduce virus induced cytopathogenicity in primary rabbit kidney cell cultures by 50% against HSV-1 (F); outline: as §1
Oryctolagus cuniculus [3] = organism: Oryctolagus cuniculus; test: Minimum inhibitory concentration required to reduce virus induced cytopathogenicity in primary rabbit kidney cell cultures by 50% against HSV-2 (G); outline: as §1
Oryctolagus cuniculus [4] = organism: Oryctolagus cuniculus; test: Minimum inhibitory concentration required to reduce virus induced cytopathogenicity in primary rabbit kidney cell cultures by 50% against Vesicular stomatitis virus
Oryctolagus cuniculus [5] = organism: Oryctolagus cuniculus; test: Minimum inhibitory concentration required to reduce virus induced cytopathogenicity in primary rabbit kidney cell cultures by 50% against HSV-2 ([…]); outline: as §1
Oryctolagus cuniculus [6] = organism: Oryctolagus cuniculus; test: Minimum inhibitory concentration required to reduce virus induced cytopathogenicity in primary rabbit kidney cell cultures by 50% against Vaccinia virus
Oryctolagus cuniculus [7] = organism: Oryctolagus cuniculus; test: Minimum inhibitory concentration required to reduce virus induced cytopathogenicity in primary rabbit kidney cell cultures by 50% against HSV-2 (196); outline: as §1
Oryctolagus cuniculus [8] = organism: Oryctolagus cuniculus; test: Minimum inhibitory concentration required to reduce virus induced cytopathogenicity in primary rabbit kidney cell cultures by 50% against HSV-1 ((KOS); outline: as §1

## Nc1nc(O)c2ncn(COCCOC(=O)CCC(=O)[O-])c2n1.[Na+]
Oryctolagus cuniculus [1]
  MIC: 0.5 µg/mL
Oryctolagus cuniculus [2]
  MIC: 0.7 µg/mL
Oryctolagus cuniculus [3]
  MIC: 0.8 µg/mL
Oryctolagus cuniculus [4]
  MIC: > 400 µg/mL
Oryctolagus cuniculus [5]
  MIC: 0.5 µg/mL
Oryctolagus cuniculus [6]
  MIC: > 400 µg/mL
Oryctolagus cuniculus [7]
  MIC: 0.4 µg/mL
Oryctolagus cuniculus [8]
  MIC: 0.7 µg/mL

## [N-]=[N+]=NCC(=O)OCCOCn1cnc2c(O)nc(N)nc21
Oryctolagus cuniculus [1]
  MIC: 0.1 µg/mL (≈ 0.324 µM)
Oryctolagus cuniculus [2]
  MIC: 0.1 µg/mL (≈ 0.324 µM)
Oryctolagus cuniculus [3]
  MIC: 0.07 µg/mL (≈ 0.227 µM)
Oryctolagus cuniculus [5]
  MIC: 0.04 µg/mL (≈ 0.13 µM)
Oryctolagus cuniculus [6]
  MIC: 150 µg/mL (≈ 487 µM)
Oryctolagus cuniculus [7]
  MIC: 0.07 µg/mL (≈ 0.227 µM)
Oryctolagus cuniculus [8]
  MIC: 0.1 µg/mL (≈ 0.324 µM)

## Cl.NCCC(=O)OCCOCn1cnc2c(O)nc(N)nc21
Oryctolagus cuniculus [1]
  MIC: 0.4 µg/mL
Oryctolagus cuniculus [2]
  MIC: 0.5 µg/mL
Oryctolagus cuniculus [3]
  MIC: 0.15 µg/mL
Oryctolagus cuniculus [4]
  MIC: > 400 µg/mL
Oryctolagus cuniculus [5]
  MIC: 0.1 µg/mL
Oryctolagus cuniculus [6]
  MIC: 100 µg/mL
Oryctolagus cuniculus [7]
  MIC: 0.1 µg/mL
Oryctolagus cuniculus [8]
  MIC: 0.2 µg/mL

## CC(N)C(=O)OCCOCn1cnc2c(O)nc(N)nc21.Cl (stereo not drawn)
Oryctolagus cuniculus [1]
  MIC: 0.4 µg/mL
Oryctolagus cuniculus [2]
  MIC: 0.4 µg/mL
Oryctolagus cuniculus [3]
  MIC: 0.2 µg/mL
Oryctolagus cuniculus [4]
  MIC: > 400 µg/mL
Oryctolagus cuniculus [5]
  MIC: 0.07 µg/mL
Oryctolagus cuniculus [6]
  MIC: 70 µg/mL
Oryctolagus cuniculus [7]
  MIC: 0.1 µg/mL
Oryctolagus cuniculus [8]
  MIC: 0.4 µg/mL

## Cl.NCC(=O)OCCOCn1cnc2c(O)nc(N)nc21
Oryctolagus cuniculus [1]
  MIC: 0.1 µg/mL
Oryctolagus cuniculus [2]
  MIC: 0.1 µg/mL
Oryctolagus cuniculus [3]
  MIC: 0.08 µg/mL
Oryctolagus cuniculus [4]
  MIC: > 400 µg/mL
Oryctolagus cuniculus [5]
  MIC: 0.04 µg/mL
Oryctolagus cuniculus [6]
  MIC: 125 µg/mL
Oryctolagus cuniculus [7]
  MIC: 0.07 µg/mL
Oryctolagus cuniculus [8]
  MIC: 0.1 µg/mL

## Nc1nc2c(ncn2COCCO)c(=O)[nH]1 [ACYCLOVIR]
Oryctolagus cuniculus [1]
  MIC: 0.1 µg/mL (≈ 0.444 µM)
Oryctolagus cuniculus [2]
  MIC: 0.09 µg/mL (≈ 0.4 µM)
Oryctolagus cuniculus [3]
  MIC: 0.06 µg/mL (≈ 0.266 µM)
Oryctolagus cuniculus [4]
  MIC: > 400 µg/mL
Oryctolagus cuniculus [5]
  MIC: 0.04 µg/mL (≈ 0.178 µM)
Oryctolagus cuniculus [6]
  MIC: 80 µg/mL (≈ 355 µM)
Oryctolagus cuniculus [7]
  MIC: 0.06 µg/mL (≈ 0.266 µM)
Oryctolagus cuniculus [8]
  MIC: 0.08 µg/mL (≈ 0.355 µM)

## O=c1[nH]c(=O)n([C@H]2C[C@H](O)[C@@H](CO)O2)cc1/C=C/Br [BRIVUDINE]
Oryctolagus cuniculus [1]
  MIC: 0.01 µg/mL (≈ 0.03 µM)
Oryctolagus cuniculus [2]
  MIC: 0.01 µg/mL (≈ 0.03 µM)
Oryctolagus cuniculus [3]
  MIC: 0.8 µg/mL (≈ 2.4 µM)
Oryctolagus cuniculus [4]
  MIC: > 400 µg/mL
Oryctolagus cuniculus [5]
  MIC: 1 µg/mL (≈ 3 µM)
Oryctolagus cuniculus [6]
  MIC: 4 µg/mL (≈ 12 µM)
Oryctolagus cuniculus [7]
  MIC: 4 µg/mL (≈ 12 µM)
Oryctolagus cuniculus [8]
  MIC: 0.01 µg/mL (≈ 0.03 µM)

## O=c1[nH]c(=O)n([C@H]2C[C@H](O)[C@@H](CO)O2)cc1I [IDOXURIDINE]
Oryctolagus cuniculus [1]
  MIC: 0.2 µg/mL (≈ 0.565 µM)
Oryctolagus cuniculus [2]
  MIC: 0.15 µg/mL (≈ 0.424 µM)
Oryctolagus cuniculus [3]
  MIC: 0.2 µg/mL (≈ 0.565 µM)
Oryctolagus cuniculus [4]
  MIC: > 400 µg/mL
Oryctolagus cuniculus [5]
  MIC: 0.2 µg/mL (≈ 0.565 µM)
Oryctolagus cuniculus [6]
  MIC: 0.1 µg/mL (≈ 0.282 µM)
Oryctolagus cuniculus [7]
  MIC: 0.4 µg/mL (≈ 1.13 µM)
Oryctolagus cuniculus [8]
  MIC: 0.15 µg/mL (≈ 0.424 µM)
